Screens: PubChem, several laboratories
TCR-CD3 inh: blocks the human TCR-CD3 interaction. TAMRA-labeled TCR probe fluorescence, biochemical. inhibition, % at 9.4 µM. actives 0.37% (n = 360,000); in the data active = inhibition above about 19%;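 note: recombinant mutant TCR 2C K166C tagged with TAMRA read by polarization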
MLLE-PAM2 inh: inhibitors of microRNA-mediated deadenylation, human PABP1 MLLE binding; AID 588489; P11940; actives 0.36% (n = 360,000); GST-MLLE / FITC-PAM2 fluorescence polarization; inhibition, % at 20 µM; in the data active = inhibition above about 35%, passing the limit was not always enough
RBBP9 inhibitor: inhibitors of human serine hydrolase RBBP9 | O75884 | recombinant RBBP9, FP-Rh probe fluorescence polarization | inhibition, % at 7.94 µM | actives 0.2% (n = 220,000) | AID 1515;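 active = inhibition above the campaign mean of all tested compounds plus 3 SD, cut at about 14% in these data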
Target sequence (O75884 whole entry, looked up): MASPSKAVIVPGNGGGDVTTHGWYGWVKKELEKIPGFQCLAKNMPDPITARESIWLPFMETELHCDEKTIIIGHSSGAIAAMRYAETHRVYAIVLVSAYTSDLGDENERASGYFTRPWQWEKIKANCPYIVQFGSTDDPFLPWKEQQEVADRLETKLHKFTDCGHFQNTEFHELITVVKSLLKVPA
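Test system: recombinant human RBBP9. Quantity: 2.5 µM RBBP9 dispensing solution, before mixing. Detection: FP readout at 525/598 nm. Reagent: Serine-hydrolase probe FP-Rh, 375 nM pre-mixing. Measure: % inhibition. Control set: DMSO-treated enzyme wells and wells lacking RBBP9. Buffer or medium: Tris-NaCl-Pluronic buffer, pH 8.0. Times: preincubation 30 min plus labeling 45 min at 25 °C.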
eIF4H FP inh: inhibitors of RNA binding by human eIF4H | AID 2012 | inhibition, % at 35 µM | actives 0.94% (n = 290,000) | eIF4H fluorescence polarization binding assay;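 note: calls also rest on retests at 20 µM and on dose response follow-up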
PABP polyA inh: blocks human PABP binding to poly(A) RNA. fluorescence polarization. actives 1% (n = 290,000). AID 2014. P11940. calls only at 35 µM;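 note: calls also rest on retests at 20 µM and on dose response follow-up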
BSA TAMRA ctr: interferes with TAMRA-BSA probe, flagging TCR-CD3 hits. shares compounds with TCR-CD3 inh. TAMRA-labeled BSA probe fluorescence counterscreen. inhibition, % at 9.4 µM. actives 10% (n = 1,200). AID 652035; in the data active = inhibition above about 23%
TCR-CD3 inh conf: TCR-CD3 interaction inhibition, confirmation; inhibition, % at 9.4 µM; shares compounds with TCR-CD3 inh; AID 652036; TAMRA-labeled TCR probe fluorescence binding assay; actives 48% (n = 1,200); in the data active = inhibition above about 19%
Large screens that a line does not name were inactive (follow-up assays come after a bar, where shown). Shown are actives, neighbours in structure and some others; about 1.6% of the full set was active somewhere. Unless noted, the rule behind the calls is not given here.

COc1ccc(OC)c(/C=c2\sc3nc(-c4cccs4)nn3c2=O)c1	eIF4H FP inh inconclusive
COC(=O)CC1(C(=O)OC)Nc2cc(Cl)c(Cl)cc2S(=O)(=O)N1O (stereo not given)	TCR-CD3 inh 38 (no result: RBBP9 inhibitor, eIF4H FP inh, PABP polyA inh) | BSA TAMRA ctr inactive | TCR-CD3 inh conf 29
O=C(Cn1cc(C(=S)N2CCOCC2)c2ccccc21)N1CCOCC1	none
CCC(Sc1nc(C)cc(C)n1)C(=O)Nc1ccc(S(N)(=O)=O)cc1 (stereo not given)	none
CCCN(C(=O)c1cn(CCC)c2ccccc12)c1ccc(Oc2cccnc2)cc1	none (no result: MLLE-PAM2 inh, RBBP9 inhibitor, eIF4H FP inh, PABP polyA inh)
Fc1cccc(Cl)c1CN1CCN(c2ncc(Cc3ccccc3)cn2)CC1	none (no result: MLLE-PAM2 inh, RBBP9 inhibitor, eIF4H FP inh, PABP polyA inh)
CN(N=Cc1ccccc1O)c1ccc2ccccc2n1	TCR-CD3 inh 20 (no result: RBBP9 inhibitor, eIF4H FP inh, PABP polyA inh) | BSA TAMRA ctr inactive | TCR-CD3 inh conf inactive
Cc1ccc2c(=O)cc(C(F)F)oc2c1	TCR-CD3 inh 23 | BSA TAMRA ctr inactive | TCR-CD3 inh conf inactive
CC1CCCCN1C(=O)CSc1nnc(-c2ccccc2O)o1 (stereo not given)	TCR-CD3 inh 27 (no result: RBBP9 inhibitor) | BSA TAMRA ctr inactive | TCR-CD3 inh conf 21
O=C(CCc1ccc(S(=O)(=O)N2CCOCC2)cc1)Nc1cc(Cl)ccc1N1CCOCC1	TCR-CD3 inh 21 | BSA TAMRA ctr inactive | TCR-CD3 inh conf inactive
O=C(CCc1ccc(S(=O)(=O)N2CCOCC2)cc1)N/N=C/c1ccc(O)c(O)c1O	TCR-CD3 inh 28, eIF4H FP inh 96, PABP polyA inh active | BSA TAMRA ctr inactive | TCR-CD3 inh conf 25
Nc1cc2cccnc2cc1Cl	TCR-CD3 inh 19 (no result: RBBP9 inhibitor, eIF4H FP inh, PABP polyA inh) | BSA TAMRA ctr inactive | TCR-CD3 inh conf inactive
Cc1ccc(S(=O)(=O)Nc2cccc3ncccc23)cc1	none
O=C(O)c1ccccc1-c1ccc(C=c2sc3nc4cc(Br)cnc4n3c2=O)o1	TCR-CD3 inh 27 (no result: RBBP9 inhibitor, eIF4H FP inh, PABP polyA inh) | BSA TAMRA ctr inactive | TCR-CD3 inh conf 23
CC(=O)Nc1ccc(NC2=CC(=O)c3ccccc3C2=O)cc1	none (no result: RBBP9 inhibitor)
O=S(=O)(Nc1cccc2ncccc12)c1cccc(C(F)(F)F)c1	TCR-CD3 inh 20 (no result: RBBP9 inhibitor, eIF4H FP inh, PABP polyA inh) | BSA TAMRA ctr inactive | TCR-CD3 inh conf inactive
CCOC(=O)CN1C(=O)S/C(=C\c2ccc(-c3cccc(C(=O)O)c3C)o2)C1=O	none (no result: RBBP9 inhibitor, eIF4H FP inh, PABP polyA inh)
COc1ccc2[nH]c(=O)c(CNc3ccccc3)cc2c1	none
OC(c1ccccc1)(c1ccccc1)C1CCN(CCCOc2ccc(-c3ccc(F)cc3F)cc2)CC1	none (no result: MLLE-PAM2 inh, RBBP9 inhibitor, eIF4H FP inh, PABP polyA inh)
O=C(N/N=C/c1cccnc1)c1cc(O)c(O)c(O)c1	TCR-CD3 inh 32 (no result: RBBP9 inhibitor) | BSA TAMRA ctr inactive | TCR-CD3 inh conf 20
Cc1ccc2c(c1)-c1c(ssc1=S)C(C)(C)N2C(=O)CSC1=NCCS1	none
CC(=O)Nc1ccc(Nc2c3c4c(cccc4n(C)c2=O)C(=O)c2ccccc2-3)cc1	TCR-CD3 inh 21, eIF4H FP inh inconclusive | BSA TAMRA ctr 55 | TCR-CD3 inh conf 37
CN(CCc1ccccn1)C(=O)[C@@H](Cc1ccccc1)NC(=O)[C@H]1O[C@@H](n2ccc(=O)[nH]c2=O)[C@H](O)[C@@H]1O	none (no result: MLLE-PAM2 inh, RBBP9 inhibitor, eIF4H FP inh, PABP polyA inh)
O=C(N[C@H](C(=O)N1CCC[C@H]1C(=O)NC1CCCC1)C1CCCCC1)c1nccs1	none (no result: MLLE-PAM2 inh, RBBP9 inhibitor, eIF4H FP inh, PABP polyA inh)
CC(=O)c1ccc(NC(=O)COC(=O)c2c3c(nc4ccccc24)/C(=C\c2cccs2)CCC3)cc1	TCR-CD3 inh 65, eIF4H FP inh inconclusive | BSA TAMRA ctr inactive | TCR-CD3 inh conf 40
CCN1C(=O)[C@H]2[C@@H](c3ccc(SC4CCCCC4)cc3)N3CCCC[C@@]3(C(=O)OC)[C@H]2C1=O	none (no result: RBBP9 inhibitor, eIF4H FP inh, PABP polyA inh)
COC(=O)c1cc2c(c3c4cc(F)ccc4n(S(=O)(=O)c4ccccc4)c13)C(=O)N(Cc1ccc(N(C)C)cc1)C2	none (no result: MLLE-PAM2 inh, RBBP9 inhibitor, eIF4H FP inh, PABP polyA inh)
C=CCNc1cccc2c1S(=O)(=O)N[C@@H](C)CO2	none (no result: MLLE-PAM2 inh, RBBP9 inhibitor, eIF4H FP inh, PABP polyA inh)
CCOC(=O)c1cc(-c2ccccc2)n(CCC(=O)NC(C)CC)c1C (stereo not given)	none
O=C(N/N=C/c1cccc([N+](=O)[O-])c1)c1ccc(COc2ccccc2-c2ccccc2)cc1	TCR-CD3 inh 50 | BSA TAMRA ctr inactive | TCR-CD3 inh conf 50
O=C(N/N=C/c1cc2c3c(c1O)CCCN3CCC2)c1ccccc1O	TCR-CD3 inh 69, eIF4H FP inh inconclusive | BSA TAMRA ctr 31 | TCR-CD3 inh conf 68
COCCN=c1scc(-c2ccco2)n1/N=C/c1ccc(O)c(O)c1O	TCR-CD3 inh 26, RBBP9 inhibitor 24, eIF4H FP inh inconclusive, PABP polyA inh active | BSA TAMRA ctr inactive | TCR-CD3 inh conf 24
CCOC(=O)C1CSCCS(=O)(=O)N1Cc1ccc(F)cc1F (stereo not given)	none (no result: MLLE-PAM2 inh, RBBP9 inhibitor, eIF4H FP inh, PABP polyA inh)
